# Results reported in ChEMBL document CHEMBL4842318, “A γ-lactam siderophore antibiotic effective against multidrug-resistant Pseudomonas aeruginosa, Klebsiella pneumoniae, and Acinetobacter spp” (Eur J Med Chem, 2021).
# Assays:
# Type in all cases: functional
# Acinetobacter baumannii [1] = experiment: Antibacterial activity against carbapenem resistant Acinetobacter baumannii isolate PR-314 assessed as bacterial growth inhibition by microdilution method
# How it was run: (§1)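 Broth microdilution in Chelex-treated, iron-depleted cation-adjusted Mueller-Hinton broth, following the protocol used for siderophore-containing antibiotics; inoculum lowered to 6 × 10^4 cfu/mL; MIC read as growth inhibition, in μg/mL.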
# Acinetobacter baumannii [2] = experiment: Antibacterial activity against carbapenem resistant Acinetobacter baumannii isolate PR-401 assessed as inhibition of bacterial growth at 1:1 compound to sulbactam concentration by microdilution method
# How it was run: (§2)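 Iron-depleted (Chelex-treated) cation-adjusted Mueller-Hinton broth microdilution; inoculum 6 × 10^4 cfu/mL. Test agent and sulbactam mixed 1:1 by mass and serially 2-fold diluted together. MIC in μg/mL.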
# Pseudomonas aeruginosa [3] = experiment: Antibacterial activity against wild type Pseudomonas aeruginosa isolate PR-606 assessed as inhibition of bacterial growth by microdilution method
# How it was run: (§3)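 Broth microdilution MIC in iron-depleted (Chelex resin-treated) cation-adjusted Mueller-Hinton broth, following the protocol used for siderophore-containing antibiotics. Inoculum was lowered to 6 × 10^4 cfu/mL.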
# Acinetobacter baumannii [4] = experiment: Antibacterial activity against carbapenem resistant Acinetobacter baumannii isolate PR-459 assessed as inhibition of bacterial growth at 1:1 compound to sulbactam concentration by microdilution method; how it was run: as §2
# [5] = Antibacterial activity against carbapenem susceptible Acinetobacter nosocomialis isolate PR-412 assessed as inhibition of bacterial growth in presence of 20 ug/ml sulbactam by microdilution method; settings: dose 20 µg/ml
# How it was run: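 MIC by broth microdilution using iron-depleted (Chelex-treated) cation-adjusted Mueller-Hinton broth and 6 × 10^4 cfu/mL inoculum. Compound serially diluted with sulbactam held constant at 20 μg/mL.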
# Acinetobacter baumannii [6] = experiment: Antibacterial activity against carbapenem resistant Acinetobacter baumannii isolate PR-482 assessed as bacterial growth inhibition by microdilution method; how it was run: as §1
# Acinetobacter baumannii [7] = experiment: Antibacterial activity against carbapenem resistant Acinetobacter baumannii isolate PR-380 assessed as bacterial growth inhibition by microdilution method; how it was run: as §1
# Acinetobacter baumannii [8] = experiment: Antibacterial activity against carbapenem resistant Acinetobacter baumannii isolate PR-387 assessed as bacterial growth inhibition by microdilution method; how it was run: as §1
# [9] = Antibacterial activity against carbapenem susceptible Acinetobacter nosocomialis isolate PR-491 assessed as bacterial growth inhibition by microdilution method; how it was run: as §3
# Acinetobacter baumannii [10] = experiment: Antibacterial activity against carbapenem resistant Acinetobacter baumannii isolate PR-401 assessed as bacterial growth inhibition by microdilution method; how it was run: as §1
# Acinetobacter baumannii [11] = experiment: Antibacterial activity against carbapenem resistant Acinetobacter baumannii isolate PR-325 assessed as bacterial growth inhibition by microdilution method; how it was run: as §1
# Pseudomonas aeruginosa [12] = experiment: Antibacterial activity against wild type Pseudomonas aeruginosa isolate PR-680 leucine at 533 residue assessed as inhibition of bacterial growth by microdilution method; how it was run: as §3
# Pseudomonas aeruginosa [13] = experiment: Antibacterial activity against wild type Pseudomonas aeruginosa isolate PR-651 leucine at 533 residue assessed as inhibition of bacterial growth by microdilution method; how it was run: as §3
# Acinetobacter baumannii [14] = experiment: Antibacterial activity against carbapenem resistant Acinetobacter baumannii isolate PR-326 assessed as inhibition of bacterial growth at 1:1 compound to sulbactam concentration by microdilution method; how it was run: as §2
smiles,measurement,setting,value
CC(C)(O/N=C(\C(=O)N[C@H]1CN2CC(C(=O)NCCN3C(=O)c4cc(O)c(O)cc4C3=O)=C(C(=O)O)N2C1=O)c1nc(N)sc1Cl)C(=O)O,MIC,Acinetobacter baumannii [1],> 16 mg/L
same,MIC,Acinetobacter baumannii [2],8 mg/L
same,MIC,Pseudomonas aeruginosa [3],> 16 mg/L
same,MIC,Acinetobacter baumannii [4],8 mg/L
same,MIC,[5],≤ 0.25 mg/L
same,MIC,Acinetobacter baumannii [6],> 16 mg/L
same,MIC,Acinetobacter baumannii [7],> 16 mg/L
same,MIC,Acinetobacter baumannii [8],> 16 mg/L
same,MIC,[9],> 16 mg/L
same,MIC,Acinetobacter baumannii [10],> 16 mg/L
same,MIC,Acinetobacter baumannii [11],> 16 mg/L
same,MIC,Pseudomonas aeruginosa [12],> 16 mg/L
same,MIC,Pseudomonas aeruginosa [13],> 16 mg/L
same,MIC,Acinetobacter baumannii [14],2 mg/L
